TRPC6 act = mouse TRPC6 channel activation; HEK293-TRPC6 membrane potential dye fluorescence; active compounds read high; B-score at 10 µM; actives 0.13% (n = 310,000); AID 2550;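 active means B-score of the integrated fluorescence ratio above library mean plus 3 SD, and starting fluorescence ratio within library mean plus 5 SD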;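 further: higher score means more depolarization so channel activation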
TRPC4 act = TRPC4 (mouse) channel activation; B-score at 10 µM; Q9QUQ5; HEK293 TRPC4beta/mu-opioid, Fluo4 calcium fluorescence; active compounds read high; actives 0.49% (n = 310,000);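 active means B-score above 5 SD of library B-scores, and initial fluorescence ratio not above library mean plus 5 SD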;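 further: positive B-score marks a calcium rise read as TRPC4 activation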
Target sequence (Q9QUQ5 whole entry, looked up): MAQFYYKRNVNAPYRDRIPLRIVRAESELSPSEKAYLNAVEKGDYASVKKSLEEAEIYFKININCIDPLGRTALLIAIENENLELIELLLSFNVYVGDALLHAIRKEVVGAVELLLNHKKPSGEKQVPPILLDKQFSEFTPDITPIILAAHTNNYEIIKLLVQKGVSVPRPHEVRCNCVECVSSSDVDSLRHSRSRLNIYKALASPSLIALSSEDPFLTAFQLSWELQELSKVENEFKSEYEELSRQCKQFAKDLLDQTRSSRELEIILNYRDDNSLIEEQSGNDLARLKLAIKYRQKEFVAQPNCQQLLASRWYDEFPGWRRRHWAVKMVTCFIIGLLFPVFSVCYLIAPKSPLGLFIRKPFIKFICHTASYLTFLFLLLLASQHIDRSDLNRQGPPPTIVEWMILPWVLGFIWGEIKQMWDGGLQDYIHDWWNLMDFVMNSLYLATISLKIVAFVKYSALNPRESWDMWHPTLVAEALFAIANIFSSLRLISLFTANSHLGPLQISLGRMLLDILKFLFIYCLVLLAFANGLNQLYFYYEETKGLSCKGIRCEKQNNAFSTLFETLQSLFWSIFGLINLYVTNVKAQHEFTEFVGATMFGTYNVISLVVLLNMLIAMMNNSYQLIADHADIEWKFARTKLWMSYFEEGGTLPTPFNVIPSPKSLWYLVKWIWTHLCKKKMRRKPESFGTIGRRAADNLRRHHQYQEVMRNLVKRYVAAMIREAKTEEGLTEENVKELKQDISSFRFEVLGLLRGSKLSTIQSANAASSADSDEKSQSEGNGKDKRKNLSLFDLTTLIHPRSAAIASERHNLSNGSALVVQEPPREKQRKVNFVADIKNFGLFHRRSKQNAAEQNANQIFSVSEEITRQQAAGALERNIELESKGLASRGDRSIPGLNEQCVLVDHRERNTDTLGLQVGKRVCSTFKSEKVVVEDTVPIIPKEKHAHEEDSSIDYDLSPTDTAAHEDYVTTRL
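Incubation: 45 min room-temperature Fluo4 loading, 110 s read / System: HEK293 cells stably co-expressing mouse TRPC4beta and mu-opioid receptor / Signal: Fluo4 fluorescence, kinetic / Control set: buffer (low) and maximal DAMGO (high) / Measure: integrated baseline-normalised fluorescence ratio, converted to per-well B score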
TRPC4 block = TRPC4 (mouse) channel inhibition | actives 0.39% (n = 300,000) | AID 2247 | Q9QUQ5 | HEK293 TRPC4beta/mu-opioid, DAMGO-evoked Fluo4 calcium flux; active compounds read low | B-score at 10 µM;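 active means B-score over 3 SD under the library average, no early fluorescence shift, positive overall ratio signal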
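System: stable TRPC4beta/mu-opioid receptor HEK293 cells; Dosing: single-point compound dosing; Measured by: Fluo4 Ca2+ flux fluorescence; Read-out basis: per-well B score of integrated baseline-normalized Fluo4 ratio.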
TRPC6 inhibitor = inhibitors of mouse TRPC6 channel; B-score at 10 µM; HEK293-TRPC6, membrane potential dye, ACh-evoked depolarization; active compounds read low; actives 1.1% (n = 310,000);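 active means B-score under library mean minus 3 SD, initial fluorescence not abnormally high, positive integrated signal ratio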;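 further: B-score derived from integrated fluorescence ratio over the kinetic read; more negative B-score means stronger inhibition of depolarization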
TRPC4 potent = allosterically enhances the mouse TRPC4 cation channel | B-score at 10 µM | HEK293 TRPC4beta/mu-opioid, DAMGO EC20, Fluo-4 Ca2+ flux; active compounds read high | actives 0.42% (n = 310,000) | Q9QUQ5;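 active means B-score of calcium response area above 5 SD of library B-scores, with initial fluorescence ratio within 5 SD of library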;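 further: B-score of integrated fluorescence ratio over time as area under calcium response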
TRPC4 sel inh 2 = mouse TRPC4 off-target activity of TRPC6 inhibitors, second screen | actives 42% (n = 920) | shares compounds with TRPC6 inhibitor | HEK293 TRPC4/MOR, membrane potential dye fluorescence; channel activated by saturating DAMGO dose | inhibition, % at 10 µM;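 active means compounds whose fluorescence signal differed from control wells by over 3 SD, either direction, in both duplicate plates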
TRPC4 spec = selectivity of TRPC6 inhibitors: effect on mouse TRPC4; actives 61% (n = 920); AID 2777; shares compounds with TRPC6 inhibitor; HEK293 TRPC4/mu-opioid, membrane potential fluorescence; activity change, negative = inhibition, % at 10 µM;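 active means rise or fall in signal beyond 3 SD of buffer-only wells in both replicate plates, either sign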;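 further: integrated kinetic ratio of fluorescence range over baseline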
HEK293 MPD ctr 2-1 = second check of TRPC6 inhibitor effects in parental HEK293 cells | shares compounds with TRPC6 inhibitor | parental HEK293 membrane potential dye fluorescence; maximal acetylcholine challenge after compound addition | signal change vs control, % at 10 µM | actives 31% (n = 920) | AID 2779;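 active means membrane potential signal moving either way by over 3 SD of the maximum-effect control, in both duplicate plates, meaning non-specific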
HEK293 MPD ctr-1 = parental HEK293 nonspecific activity of TRPC6 inhibitors; shares compounds with TRPC6 inhibitor; parental HEK293 membrane potential dye fluorescence; membrane potential signal change, % at 10 µM; actives 60% (n = 920);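 active means membrane potential signal shifting up or down by more than 3 SD of buffer-only wells, on both duplicate plates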
HEK293 MPD ctr-2 = parental HEK293 nonspecific activity of TRPC6 modulators | membrane potential signal change, % at 10 µM | membrane potential dye fluorescence | shares compounds with TRPC6 inhibitor | actives 51% (n = 2,400);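 active means membrane potential signal moves up or down beyond 5 SD from buffer-only wells, on both duplicate plates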
HEK293 MPD ctr 2-2 = second counter-screen for TRPC6 modulators: effect in parental HEK293 cells. shares compounds with TRPC6 inhibitor. membrane potential dye fluorescence; after compound, maximal acetylcholine stimulation. inhibition, % at 10 µM. actives 14% (n = 2,400);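 active means membrane potential signal drops by more than 5 SD from the mean control signal, in both duplicate plates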;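 further: plate controls were acetylcholine ECmax control wells for no effect and buffer only wells for full effect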
TRPC4 ctr mod = mouse TRPC4 off-target activity of TRPC6 modulators | shares compounds with TRPC6 inhibitor | percent change from control (negative = decrease, positive = increase), % at 10 µM | HEK293 TRPC4/mu-opioid, membrane potential fluorescence | actives 69% (n = 2,400);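 active means membrane potential signal moved up or down beyond 5 SD of buffer control wells, in both duplicate plates, actives on both sides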;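 further: plate controls were assay buffer wells for no effect and DAMGO maximal-effect wells for full effect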
TRPC4 ctr inh 2 = second selectivity test of TRPC6 modulators against mouse TRPC4 | HEK293 TRPC4/mu-opioid, membrane potential dye fluorescence; stimulated with maximal-effect DAMGO | shares compounds with TRPC6 inhibitor | inhibition, % at 10 µM | actives 55% (n = 2,400);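 active means drop in membrane potential signal beyond 5 SD of the control wells in both duplicate plates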;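 further: TRPC4 counter screen for TRPC6 hits run under conditions tuned for TRPC6 not TRPC4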
TRPC6 block conf = confirmation of mouse TRPC6 inhibitors; AID 488960; actives 43% (n = 3,300); inhibition, % at 10 µM; shares compounds with TRPC6 inhibitor; HEK293-TRPC6, membrane potential dye, ACh-evoked depolarization;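 active means fluorescence ratio falls more than 5 SD below the full-stimulation control mean, in both duplicate runs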;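 further: integrated fluorescence ratio of peak minus minimum over baseline after agonist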
TRPC6 act conf = mouse TRPC6 activator confirmation; shares compounds with TRPC6 inhibitor; HEK293-TRPC6 membrane potential dye fluorescence, FDSS; activation, % at 10 µM; actives 11% (n = 2,800); AID 488961;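 active means ratio signal rise beyond 5 SD above unstimulated control wells' mean, seen in both duplicate runs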;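 further: plate controls were buffer EC0 wells for no effect and acetylcholine ECmax response for full effect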
The depositor's hits bear a star; i = inactive; . = not tested or not shown. The list is not random: actives were taken first. Their share in the collection is about 2.3%.

SMILES	TRPC6 act	TRPC4 act	TRPC4 block	TRPC6 inhibitor	TRPC4 potent	HEK293 MPD ctr-2	HEK293 MPD ctr 2-2	TRPC4 ctr mod	TRPC4 ctr inh 2	TRPC6 block conf	TRPC6 act conf	others
COc1cccc2c3c(c(C)nc12)CC(C)O3 (stereo not drawn)	i	i	i	-6.2*	i	-146%*	i	-18%*	41%*	i	i
CCNC(=O)OCC(CC)NC(=O)OCC(C)C (stereo not drawn)	i	i	i	i	i	.	.	.	.	.	.
COc1ccc(OC)c(S(=O)(=O)NCCCN2CCCC2=O)c1	i	i	i	i	i	.	.	.	.	.	.
CCCCCOc1ccc(Br)cc1CSC(=N)N	i	i	i	-6.4*	i	135%*	i	24%*	76%*	i	.
Cc1c2c(n3c(nc4ccccc43)c1C#N)N(CCCN(C)C)CC2	i	i	i	-8.3*	i	-314%*	98%*	-56%*	62%*	68%*	i
CC(C)Cn1c(-c2cc(Br)ccc2F)nc2c1c(=O)[nH]c(=O)n2CC(C)C	i	i	i	i	i	.	.	.	.	.	.
COc1ccc(OC)c2c(C)cc(NCCN3CCOCC3)nc12	i	i	i	-8.9*	i	-276%*	70%*	-36%*	68%*	72%*	i
FC(F)Sc1ccc(-n2c(-c3ccc(Cl)cc3)c[n+]3c2CCC3)cc1	i	i	i	i	i	.	.	.	.	.	.
CCN(CC)CCC#CC(O)(c1ccccc1)C1CCCCC1 (stereo not drawn)	i	i	i	-7.6*	i	.	.	.	.	64%*	.	TRPC4 sel inh 2=62%*;TRPC4 spec=49%*;HEK293 MPD ctr 2-1=i;HEK293 MPD ctr-1=17%*
COC(=O)c1[nH]nc(-c2ccccc2)c1-c1ccccc1	i	i	i	i	i	.	.	.	.	.	.
Cc1cccc(NS(=O)(=O)c2ccc(Oc3ccccc3)cc2)n1	i	i	i	-6.3*	i	i	i	8.5%*	i	i	i
CC1CN(CC(=O)NCc2ccc(Cl)cc2)CC(C)O1 (stereo not drawn)	i	i	i	i	i	.	.	.	.	.	.
CC(=O)Nc1cccc(NC(=O)CSc2nc(=O)n(CCCN3CCOCC3)c3c2CCC3)c1	i	i	i	i	i	.	.	.	.	.	.
CC(C)(C)n1cnc2cc(NC(=O)c3ccccc3)ccc21	i	i	i	i	i	.	.	.	.	.	.
O=c1nc(N2CCCC2)nc(N2CCCC2)[nH]1	i	i	i	i	i	.	.	.	.	.	.
O=C(NCCCN1CCOCC1)c1ccc(NS(=O)(=O)c2ccccc2)cc1	i	i	i	i	i	.	.	.	.	.	.
Cc1cccc(C(=O)NCCc2ccccc2)c1	i	i	i	i	i	.	.	.	.	.	.
CN1C(=O)/C(=C\c2ccc(N(C)C)cc2)OC1=S	19*	i	i	i	i	322%*	i	74%*	i	i	123%*
Brc1ccc2nc(-c3c[nH]c4ccccc34)cn2c1	i	i	i	-6.3*	i	i	i	-10%*	54%*	i	i
Cc1cc(C(=O)O)cc(S(=O)(=O)Nc2ccccc2C(=O)NC(C)c2ccccc2)c1C (stereo not drawn)	i	i	i	i	i	.	.	.	.	.	.
CCCCNC(=O)c1cc2c(=O)n3cccc(C)c3nc2n(CCN2CCOCC2)c1=N	i	i	i	-6.6*	i	.	.	.	.	i	i	TRPC4 sel inh 2=i;TRPC4 spec=i;HEK293 MPD ctr 2-1=-26%*;HEK293 MPD ctr-1=i
COc1ccc(N(CC(=O)Nc2ccc(C(C)C)cc2)S(=O)(=O)c2c(C)noc2C)cc1	i	i	i	i	i	.	.	.	.	.	.
O=C(CNCC1CCCO1)Nc1ccc(N2CCCCCC2)cc1 (stereo not drawn)	i	i	i	-6.3*	i	i	i	-16%*	33%*	i	i
COc1cc(N2CCCC2)c(OC)cc1C=O	i	i	i	-7.9*	i	.	.	.	.	i	i	TRPC4 sel inh 2=i;TRPC4 spec=i;HEK293 MPD ctr 2-1=250%*;HEK293 MPD ctr-1=i
Oc1ccc(N=Nc2ccc3c(c2)OCCO3)c(O)c1	i	i	i	i	i	.	.	.	.	.	.
Cc1ccc(SCC(=O)Nc2ccc(N3CCN(C)CC3)c(F)c2)c(C)c1	i	i	i	-7.1*	i	.	.	.	.	i	i	TRPC4 sel inh 2=72%*;TRPC4 spec=-9.4%*;HEK293 MPD ctr 2-1=i;HEK293 MPD ctr-1=i
Cn1c(SCc2cccc(Br)c2)nnc1-c1ccncc1	i	i	i	i	i	.	.	.	.	.	.
CC(=O)Oc1ccccc1C(=O)NC(C)CCc1ccccc1 (stereo not drawn)	i	i	i	i	i	.	.	.	.	.	.

From PubChem
